Experimental data published in ChEMBL document CHEMBL1151761, “Radiohalogenated prostate-specific membrane antigen (PSMA)-based ureas as imaging agents for prostate cancer” (J Med Chem, 2008).

Legend:
Format in all cases: ADME, organism-based
[1] = Ratio of drug level in tumor to muscle of human PSMA expressing PC3 PIP and PSMA deficient human PC3 flu cells xenografted SCID mouse at 2 uCi, iv after 2 hrs; conditions: in vivo
Method in brief: (§1)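 Male SCID mice carried subcutaneous PSMA+ PC-3 PIP (left shoulder) and PC-3 flu (right shoulder) xenografts, 1-5 × 10^6 cells in HBSS, and were used at 3-5 mm tumor diameter. Tail-vein injection of 2 µCi radioligand; four mice per time point, killed by cervical dislocation. %ID/g from a standard dilution of the dose, decay-corrected, mean ± SD; PIP tumor:organ ratios.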

[2] = Ratio of drug level in PC3 PIP tumor to PC3 flu tumor of human PSMA expressing PC3 PIP and PSMA deficient human PC3 flu cells xenografted SCID mouse at 2 uCi, iv after 60 mins; conditions: in vivo, 1 h; method in brief: as §1
Muscle tissue [3] = test: Biodistribution in muscle of PSMA expressing human PC3 PIP and PSMA deficient human PC3 flu cells xenografted SCID mouse at 2 uCi, iv after 60 mins; conditions: in vivo, 1 h
[4] = Biodistribution in PC3 PIP tumor of PSMA expressing human PC3 PIP and PSMA deficient human PC3 flu cells xenografted SCID mouse at 2 uCi, iv after 60 mins; conditions: in vivo, 1 h
Heart = test: Biodistribution in heart of PSMA expressing human PC3 PIP and PSMA deficient human PC3 flu cells xenografted SCID mouse at 2 uCi, iv after 2 hrs; conditions: in vivo
Lung = test: Biodistribution in lung of PSMA expressing human PC3 PIP and PSMA deficient human PC3 flu cells xenografted SCID mouse at 2 uCi, iv after 2 hrs; conditions: in vivo
Spleen = test: Biodistribution in spleen of PSMA expressing human PC3 PIP and PSMA deficient human PC3 flu cells xenografted SCID mouse at 2 uCi, iv after 2 hrs; conditions: in vivo
Muscle tissue [5] = test: Biodistribution in muscle of PSMA expressing human PC3 PIP and PSMA deficient human PC3 flu cells xenografted SCID mouse at 2 uCi, iv after 2 hrs; conditions: in vivo
[6] = Biodistribution in small intestine of PSMA expressing human PC3 PIP and PSMA deficient human PC3 flu cells xenografted SCID mouse at 2 uCi, iv after 2 hrs; conditions: in vivo; method in brief: as §1
Kidney = test: Biodistribution in kidney of PSMA expressing human PC3 PIP and PSMA deficient human PC3 flu cells xenografted SCID mouse at 2 uCi, iv after 5 hrs; conditions: in vivo
Muscle tissue [7] = test: Biodistribution in muscle of PSMA expressing human PC3 PIP and PSMA deficient human PC3 flu cells xenografted SCID mouse at 2 uCi, iv after 5 hrs; conditions: in vivo
[8] = Biodistribution in small intestine of PSMA expressing human PC3 PIP and PSMA deficient human PC3 flu cells xenografted SCID mouse at 2 uCi, iv after 5 hrs; conditions: in vivo; method in brief: as §1
[9] = Biodistribution in large intestine of PSMA expressing human PC3 PIP and PSMA deficient human PC3 flu cells xenografted SCID mouse at 2 uCi, iv after 5 hrs; conditions: in vivo; method in brief: as §1
Urinary bladder = test: Biodistribution in bladder of PSMA expressing human PC3 PIP and PSMA deficient human PC3 flu cells xenografted SCID mouse at 2 uCi, iv after 5 hrs; conditions: in vivo
[10] = Ratio of drug level in tumor to liver of human PSMA expressing PC3 PIP and PSMA deficient human PC3 flu cells xenografted SCID mouse at 2 uCi, iv after 30 mins; conditions: in vivo, 0.5 h; method in brief: as §1
[11] = Ratio of drug level in tumor to kidney of human PSMA expressing PC3 PIP and PSMA deficient human PC3 flu cells xenografted SCID mouse at 2 uCi, iv after 30 mins; conditions: in vivo, 0.5 h; method in brief: as §1
[12] = Ratio of drug level in tumor to muscle of human PSMA expressing PC3 PIP and PSMA deficient human PC3 flu cells xenografted SCID mouse at 2 uCi, iv after 30 mins; conditions: in vivo, 0.5 h; method in brief: as §1
[13] = Ratio of drug level in tumor to liver of human PSMA expressing PC3 PIP and PSMA deficient human PC3 flu cells xenografted SCID mouse at 2 uCi, iv after 60 mins; conditions: in vivo, 1 h; method in brief: as §1
[14] = Ratio of drug level in tumor to spleen of human PSMA expressing PC3 PIP and PSMA deficient human PC3 flu cells xenografted SCID mouse at 2 uCi, iv after 60 mins; conditions: in vivo, 1 h
Method in brief: (§2)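 Male SCID mice carried subcutaneous xenografts: PSMA+ PC-3 PIP behind the left shoulder and PSMA− PC-3 flu behind the right, 1–5 × 10^6 cells in HBSS. Mice were used at 3–5 mm tumor diameter. 2 μCi was given by tail vein, and 4 mice per time point were killed by cervical dislocation. %ID/g came from a standard dilution of the dose, decay-corrected. Ratio is PIP tumor %ID/g to organ %ID/g.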

[15] = Ratio of drug level in tumor to kidney of human PSMA expressing PC3 PIP and PSMA deficient human PC3 flu cells xenografted SCID mouse at 2 uCi, iv after 60 mins; conditions: in vivo, 1 h; method in brief: as §1
[16] = Ratio of drug level in tumor to pancreas of human PSMA expressing PC3 PIP and PSMA deficient human PC3 flu cells xenografted SCID mouse at 2 uCi, iv after 2 hrs; conditions: in vivo; method in brief: as §1
[17] = Ratio of drug level in tumor to small intestine of human PSMA expressing PC3 PIP and PSMA deficient human PC3 flu cells xenografted SCID mouse at 2 uCi, iv after 2 hrs; conditions: in vivo; method in brief: as §2
[18] = Ratio of drug level in tumor to bladder of human PSMA expressing PC3 PIP and PSMA deficient human PC3 flu cells xenografted SCID mouse at 2 uCi, iv after 2 hrs; conditions: in vivo; method in brief: as §1
[19] = Ratio of drug level in tumor to heart of human PSMA expressing PC3 PIP and PSMA deficient human PC3 flu cells xenografted SCID mouse at 2 uCi, iv after 30 mins; conditions: in vivo, 0.5 h; method in brief: as §1
[20] = Ratio of drug level in tumor to lung of human PSMA expressing PC3 PIP and PSMA deficient human PC3 flu cells xenografted SCID mouse at 2 uCi, iv after 30 mins; conditions: in vivo, 0.5 h; method in brief: as §1
[21] = Ratio of drug level in tumor to liver of human PSMA expressing PC3 PIP and PSMA deficient human PC3 flu cells xenografted SCID mouse at 2 uCi, iv after 5 hrs; conditions: in vivo; method in brief: as §1
[22] = Ratio of drug level in tumor to spleen of human PSMA expressing PC3 PIP and PSMA deficient human PC3 flu cells xenografted SCID mouse at 2 uCi, iv after 5 hrs; conditions: in vivo; method in brief: as §2
[23] = Ratio of drug level in tumor to muscle of human PSMA expressing PC3 PIP and PSMA deficient human PC3 flu cells xenografted SCID mouse at 2 uCi, iv after 5 hrs; conditions: in vivo; method in brief: as §1
[24] = Ratio of drug level in tumor to large intestine of human PSMA expressing PC3 PIP and PSMA deficient human PC3 flu cells xenografted SCID mouse at 2 uCi, iv after 5 hrs; conditions: in vivo; method in brief: as §1
Liver = test: Biodistribution in liver of PSMA expressing human PC3 PIP and PSMA deficient human PC3 flu cells xenografted SCID mouse at 2 uCi, iv after 30 mins; conditions: in vivo, 0.5 h
Stomach = test: Biodistribution in stomach of PSMA expressing human PC3 PIP and PSMA deficient human PC3 flu cells xenografted SCID mouse at 2 uCi, iv after 30 mins; conditions: in vivo, 0.5 h

O=C(O)CC[C@H](NC(=O)N[C@@H](CCCCNC(=O)c1ccc([18F])cc1)C(=O)O)C(=O)O
Ratio [1]: 19
Ratio [2]: 21
Drug uptake (Muscle tissue [3]): 0.5 % ID/g
Drug uptake [4]: 6.4 % ID/g
Drug uptake (Heart): 0.15 % ID/g
Drug uptake (Lung): 1 % ID/g
Drug uptake (Spleen): 4.4 % ID/g
Drug uptake (Muscle tissue [5]): 0.2 % ID/g
Drug uptake [6]: 0.3 % ID/g
Drug uptake (Kidney): 14 % ID/g
Drug uptake (Muscle tissue [7]): 0.1 % ID/g
Drug uptake [8]: 0.1 % ID/g
Drug uptake [9]: 0.6 % ID/g
Drug uptake (Urinary bladder): 5.2 % ID/g
Ratio [10]: 1
Ratio [11]: 0.1
Ratio [12]: 4
Ratio [13]: 1
Ratio [14]: 1
Ratio [15]: 0.1
Ratio [16]: 25
Ratio [17]: 12
Ratio [18]: 0.3
Ratio [19]: 11
Ratio [20]: 5
Ratio [21]: 3.5
Ratio [22]: 3.5
Ratio [23]: 35
Ratio [24]: 6
Drug uptake (Liver): 8.7 % ID/g
Drug uptake (Stomach): 0.8 % ID/g
